Experimental data pooled from the literature.
Each line is one published result; the experiments were not run side by side.
Target: Serine/threonine-protein kinase 17B (STK17B, Homo sapiens, UniProt O94768)
Sequence (O94768 1-372, as in one of the studies): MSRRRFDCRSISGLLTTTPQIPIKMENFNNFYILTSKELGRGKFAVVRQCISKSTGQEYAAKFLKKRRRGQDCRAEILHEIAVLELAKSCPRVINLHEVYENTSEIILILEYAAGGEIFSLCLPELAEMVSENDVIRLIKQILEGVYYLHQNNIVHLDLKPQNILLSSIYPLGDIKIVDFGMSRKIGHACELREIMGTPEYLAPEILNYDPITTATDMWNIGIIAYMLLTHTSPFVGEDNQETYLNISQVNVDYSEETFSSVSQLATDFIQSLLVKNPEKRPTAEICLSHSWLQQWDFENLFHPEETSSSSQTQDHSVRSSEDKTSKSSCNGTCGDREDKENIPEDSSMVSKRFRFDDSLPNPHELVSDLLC

| Compound | effect on | mode | method | tested at | measurement | result |
| --- | --- | --- | --- | --- | --- | --- |
| NS(=O)(=O)c1ccc(CNc2nc(Nc3cccc(NC(=O)N4CCCC4)c3)ncc2Br)cc1 | enzyme activity | inhibitor | radiometric | 1 µM | remaining activity | 23% |
| COc1cc(Cl)c(C(=O)N[C@@H](CN[C@H]2CC[C@@H](N)CC2)Cc2ccc(C#N)cc2)cc1-c1ccc(CN[C@H](C)c2ccc(C)cc2)o1 | enzyme activity | inhibitor | – | 1 µM | remaining activity | 94% |
| CN1CC(Oc2cnc(C#N)cc2-c2ccn3nc(NC(=O)C4CC4)cc3c2)C1 | enzyme activity | inhibitor | – | 1 µM | inhibition | -4% |
| Cc1nn(CC(F)(F)F)cc1Nc1ncc(Br)c(NCCc2cnc[nH]2)n1 | enzyme activity | inhibitor | radiometric | 1 µM | remaining activity | 12% |
| Nc1ncnc2occ(-c3ccc(NC(=O)Nc4cc(C(F)(F)F)ccc4F)cc3)c12 | cell-free assay | – | – | 20 µM | remaining signal | 94% |
| CCN1CCC2(CC1)NC(=O)c1c(c3ccc(Cl)c(Cl)c3n1C)C2C#N (racemic) | thermal stability | – | DSF | 10 µM | ΔTm | 1 °C |
| O=C(Nc1cccnn1)N1CC(C/C=C/c2cncc(Oc3ccc(C(F)(F)F)cn3)n2)C1 | cell-free assay | – | competition with immobilised ligand | 1 µM | remaining binding | 100% |
| CS(=O)(=O)Nc1cccc(-c2csc(NC(=O)CSc3nc4nccnc4c(=O)n3CCc3ccccc3)n2)c1 | enzyme activity | inhibitor | – | 10 µM | inhibition | 4% |
| C[C@H](NC(=O)c1cnc2n1[C@](C)(Cc1ccc(C#N)cc1)C(=O)N2c1cc(Cl)c(F)c(Cl)c1)C(=O)NC1(c2ccccn2)CC1 | cell-free assay | – | competition with immobilised ligand | 1 µM | remaining binding | 100% |
| O=C(CSc1nc2nccnc2c(=O)n1CCc1ccccc1)Nc1nccs1 | enzyme activity | inhibitor | – | 10 µM | inhibition | 11% |
| Cc1nn(CC(F)(F)F)cc1Nc1ncc(Br)c(NCCCNC(=O)C2CCC2)n1 | enzyme activity | inhibitor | radiometric | 1 µM | remaining activity | 5% |
| Cc1nc(N2CC[C@@H](O)C2)ncc1-c1cc(C(F)(F)F)cc2[nH]ncc12 | cell-free assay | – | competition with immobilised ligand | 1 µM | remaining binding | 99% |
| Cc1nn(CC(F)(F)F)cc1Nc1nccc(NCc2ccc(S(N)(=O)=O)cc2)n1 | enzyme activity | inhibitor | radiometric | 1 µM | remaining activity | 92% |
| Cc1ccc(C(=O)Nc2ccc(CN3CCN(C)CC3)c(C(F)(F)F)c2)cc1C#Cc1cnc2cccnn12 | enzyme activity | – | – | 23.5 nM | remaining activity | 100% |
